# tim10-1 inh: growth inhibitors of tim10-1 mutant yeast, primary screen, luminescence, uHTS; 2.2% of 330,000 active; S. cerevisiae tim10-1 ts strain growth, BacTiter-Glo, 24 h; inhibition, % at 20 µM;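 active means inhibition of at least 40%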;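 further: mutant grown at 25 °C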
# tim23-1 inh: growth inhibitors of tim23-1 mutant yeast, primary screen, luminescence, uHTS; S. cerevisiae tim23-1 growth, BacTiter-Glo luminescence, 24 h; AID 463212, 2010; 1.3% of 330,000 active; inhibition, % at 20 µM;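 active means growth inhibition of the mutant yeast at or above 50%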;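 further: temperature-sensitive mutant grown at 25 °C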
# TIM10 inh: growth inhibitors of isogenic TIM10 control yeast, primary screen, counter-screen for tim10-1 yeast inhibitor project, luminescence, uHTS; S. cerevisiae TIM10 strain growth, BacTiter-Glo luminescence, 24 h; inhibition, % at 10 µM; 1.4% of 330,000 active;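 active means inhibition of 40% or more at the single tested concentration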;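 further: wild-type TIM10 isogenic control strain grown at permissive 25 °C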
# UPR XBP1 act: activators of adaptive XBP1 UPR arm, primary screen, cell-based, CHO-XBP1 luciferase reporter, luminescence, uHTS; IRE1-XBP1 UPR activation; percent of tunicamycin response, DMSO as zero; activation, % at 20 µM; 0.33% of 330,000 active; AID 463104, 2010;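 active means versus positive control, 20 µM dose yields 30% or more activation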
#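 Material: CHO-XBP1 cells stably carrying IRE1-XBP1-driven luciferase reporter | Medium: F12 with 10% serum | Compound dosing: 20 µM single concentration, DMSO 1% | Incubation: Overnight seeding at 37 °C, 6 h compound treatment at 37 °C | Detection: Steady-Glo luminescence read | Read-out basis: % activation of reporter signal versus tunicamycin and DMSO controls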
# CHOP UPR activ: activators of apoptotic CHOP UPR arm, primary screen, cell-based, CHO-CHOP luciferase reporter, luminescence, uHTS; UPR activation; percent of tunicamycin response over DMSO baseline; activation, % at 10 µM; 0.34% of 330,000 active;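 active means at 10 µM dose, activation of 40% or more, normalized to positive control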
#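 System: CHO-CHOP luciferase reporter cell line | Buffer or medium: F12 medium containing 10% fetal bovine serum | Doses: One dose, 10 µM in 0.5% DMSO | Times: 6 h compound exposure at 37 °C after overnight seeding | Signal: Luciferase luminescence | Read-out: % activation vs tunicamycin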
# tim23-1 confirm: tim23-1 mutant yeast growth inhibitors, confirmation, luminescence, single concentration; shares compounds with tim23-1 inh; S. cerevisiae tim23-1 growth, BacTiter-Glo luminescence, 24 h; inhibition, % at 20 µM; 83% of 4,400 active; AID 463218, 2010;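 active means inhibition above about 39% in either of two replicate wells at 20 µM, limit read from the data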;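 further: temperature-sensitive tim23-1 mutant grown at 25 °C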
# A number is an active result; – = inactive; · = no result given. Rows were chosen to be rich in hits. Some 3.9% of all compounds tested hit in one or more screens of this group.
SMILES,tim10-1 inh,tim23-1 inh,TIM10 inh,UPR XBP1 act,CHOP UPR activ,tim23-1 confirm
COc1ccccc1OCC(=O)N/N=C/c1cccc2cccnc12,–,–,–,–,–,·
CC(=O)N1CCN(S(=O)(=O)c2cccc(C(=O)NNC(=O)Cn3nc(C)cc3C)c2)CC1,–,–,–,–,–,·
C=CCOCCn1[nH]c2ccccc2c1=O,–,–,–,–,–,·
O=C(Nc1oc2ccccc2c(=O)c1-c1ccc(Br)cc1)c1ccco1,–,52,–,–,–,41
COc1ccc(CCNC(=O)C2CCCN(S(=O)(=O)c3ccccc3)C2)cc1 (centres undefined),–,–,–,–,–,·
CCN(CC)c1ccc(C(=O)Nc2cccc(F)c2)cc1,–,65,–,–,–,73
O=C(N/C(=C/c1cccc([N+](=O)[O-])c1)C(=O)N1CCOCC1)c1ccc(Br)cc1,–,–,–,–,–,·
CCn1c(SCC(=O)NCCCN2CCCC2=O)nnc1-c1cccc(C)c1,–,–,–,–,–,·
CCCCCCn1c(=O)c(-c2ccccc2)c(O)c2ccccc21,–,50,–,–,–,44
CC1=CC(=NOC(=O)/C=C/c2ccccc2)C=C(C)C1=O,–,70,–,–,–,53
Cc1cc(C)n(CCC(=O)N/N=C/c2ccc(O)cc2)n1,–,–,–,–,–,·
CC1=NN(c2ccc(C)c(C)c2)C(=O)/C1=C\C=C\c1ccc([N+](=O)[O-])o1,–,50,–,–,–,–
CNC(=S)N/N=C/c1ccc(-c2ccc(C(=O)O)cc2)o1,–,50,–,–,–,44
Cc1cccc(NC(=S)NNc2cccc(Cl)c2)c1,–,52,–,–,–,55
CC(=NNC(=O)CCC(=O)Nc1ccccc1Cl)c1ccco1,–,–,–,–,–,·
O=c1cc(CO)oc(CN2CCN(CCO)CC2)c1O,–,95,–,–,–,–
CC(C)NC(=O)c1ccc2c3n(nc2c1)-c1ccccc1CO3,–,–,–,–,–,·
COc1cccc(-c2c(C#N)c(N)nc3c2c(C)nn3-c2ccccc2)c1O,–,51,–,–,–,–
CN(C)CCCN1C(=O)c2cccc3c(Br)ccc(c23)C1=O,–,62,–,–,–,71
C/C(=N\Nc1cc(N2CCCCC2)nc(C)n1)c1ccc(Br)cc1,–,57,–,–,–,49
CCOc1ccc(CN(C)C(=O)CNC(=O)c2ccc(Br)o2)cc1OC,–,–,–,–,–,·
CC1CC(N(C(=O)c2ccco2)c2ccccc2)c2ccccc2N1C(=O)c1ccco1 (centres undefined),–,–,–,–,–,·
Cc1nc(N2CCN(C)CC2)c2c(C)c(C(=O)Nc3ccc(C)c(F)c3)sc2n1,–,–,–,–,–,·
COC(=O)c1c(NS(C)(=O)=O)sc2c1CCCC2,–,–,–,–,–,·
C/C(=N/NS(=O)(=O)c1ccc(C(C)(C)C)cc1)c1ccc2c(c1)OCO2,–,–,–,–,–,·
SMILES,tim10-1 inh,tim23-1 inh,TIM10 inh,UPR XBP1 act,CHOP UPR activ,tim23-1 confirm
COc1cc(/C=N/NC(=O)Cn2nc([N+](=O)[O-])cc2C)cc(Br)c1OCc1ccccc1,–,–,–,–,–,·
Cc1cnc(NC(=O)c2cc3c(s2)CCCC3)s1,–,55,–,–,–,47
CC(Nc1nc(-c2cccnc2)nc2ccccc12)c1ccc(F)cc1 (centres undefined),–,59,–,–,–,60
O=C(N/N=C/c1ccc(Br)s1)c1c[nH]c2ccccc12,–,55,–,–,–,46
COC(=O)c1scc(C)c1NC(=O)c1ccccc1F,–,–,–,–,–,·
NC(=S)N/N=C/c1ccc(-c2cccc([N+](=O)[O-])c2)o1,–,–,–,–,–,·
O=C(Nc1ccccc1N(C(=O)c1ccco1)S(=O)(=O)c1cccs1)c1ccco1,–,54,–,–,–,38
O=C(Nc1nsc(-c2ccccc2)n1)c1cccs1,–,68,–,–,–,53
COc1ccc(OCCCC(=O)ON=C(N)c2ccccc2Cl)cc1,–,–,–,–,–,·
O=C(Nc1ccc(F)c(Cl)c1)C1CC2CCC1C2 (centres undefined),–,61,–,–,–,68
Oc1c(C(c2ccc(Cl)cc2)N2CCCC2)cc(Cl)c2cccnc12 (centres undefined),–,64,–,–,–,68
Cc1[nH]nc2c1C(c1ccsc1)C1=C(CC(C)(C)CC1=O)N2 (centres undefined),–,–,–,–,–,·
O=C(CSc1nnnn1-c1cccc(F)c1)NC1CCCCC1,–,–,–,–,–,·
CC1CC(C)CN(C(=O)c2ccc3c(c2NCCO)C(=O)c2ccccc2C3=O)C1 (centres undefined),–,51,–,–,–,53
Cc1ccc(NC(=O)C2COc3ccccc3O2)cc1S(=O)(=O)N1CCOCC1 (centres undefined),–,–,–,–,–,·
O=C(CN1CCc2cc3c(cc2C1)OCCCO3)Nc1cccc(Br)c1,–,60,–,–,–,74
CCOC(=O)c1c(N)sc2c1CCC(C)C2 (centres undefined),–,–,–,–,–,·
O=C(N/N=C/c1ccc(Br)s1)c1cccs1,–,57,–,–,–,63
CC(C)Oc1cccc(C(=O)N/N=C/c2coc3ccccc3c2=O)c1,–,–,–,–,–,·
CCCOc1ccc(C(=O)OCCN2CCCCC2)c(O)c1,–,–,–,–,–,·
Cc1cc(=O)oc2c1c(C(F)(F)F)nn2-c1ccccc1,–,50,–,–,–,55
CCOc1ccc(NCc2cc3c(C(C)(C)C)nn(-c4ccccc4)c3[nH]c2=O)cc1,–,58,–,–,–,55
CCOC(=O)C1=C(COC(=O)[C@@H](NC(=O)c2cccc(C)c2)C(C)C)NC(=O)NC1C (some centres undefined),–,–,–,–,–,·
NC(=O)c1cc(S(=O)(=O)N2CCOCC2)cs1,–,–,–,–,–,·
CCc1ccc(NC(=O)c2ccc3nc(N)sc3c2)cc1,–,54,–,–,–,–
CCOc1ccc(CCNC(=O)CCS(=O)(=O)c2ccc(Cl)cc2)cc1OCC,–,–,–,–,–,·
CCC(C)c1ccc(NC(=O)C2CC3CCC2C3)cc1 (centres undefined),–,52,–,–,–,51
CCCCCN=Cc1c(C)[nH]n(-c2nc3ccccc3s2)c1=O,–,56,–,–,–,48
COc1cccc(N2CCN(C(=O)c3oc4ccccc4c3NC(=O)Cc3ccc(OC)c(OC)c3)CC2)c1,–,–,–,–,–,·
Cc1cccc(C(=O)NC2CCN(C(=O)Nc3ccc(F)cc3)CC2)c1,–,–,–,–,–,·

# Screening data from PubChem BioAssay.
